Measurements reported in ChEMBL document CHEMBL1127365, “Self-immolative prodrugs: candidates for antibody-directed enzyme prodrug therapy in conjunction with a nitroreductase enzyme” (J Med Chem, 1994).

What was measured:
[1] = tested on: V79; assay: (§1) Tested for the effect of enzyme activation on the cytotoxicity at 10 uM when incubated with chinese hamster V79 cells in presence of NADH; assay type: functional, Cricetulus griseus
Procedure, shortened: (§2)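 Chinese hamster V79 cells (2 × 10^5/mL) in PBS were exposed to the test agent plus NADH (500 μM), without enzyme, for 2 h at 37 °C. Cells were then harvested and assayed for colony-forming ability, reported as % survival. The supernatant was assayed by HPLC for remaining prodrug.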

[2] = tested on: V79; assay: as §1; assay type: functional; conditions: Cricetulus griseus, read-out: Survival; procedure, shortened: as §2
[3] = tested on: V79; assay: (§3) Tested for the effect of enzyme activation on the cytotoxicity at 10 uM when incubated with chinese hamster V79 cells; assay type: functional, Cricetulus griseus
[4] = tested on: V79; assay: (§4) Tested for the effect of enzyme activation on the cytotoxicity at 10 uM when incubated with chinese hamster V79 cells in presence of NADH and nitroreductase enzyme.; assay type: functional; conditions: Cricetulus griseus, read-out: Survival
Procedure, shortened: as §2, with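 “with” for “plus”, “μM) and E. coli B nitroreductase (10 μg/mL)” for “μM), without enzyme,”, “prodrug, giving % prodrug reduction.” for “prodrug.”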

[5] = tested on: V79; assay: as §4; assay type: functional, Cricetulus griseus
Procedure, shortened: as §2, with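 “with” for “plus”, “μM) and E. coli B nitroreductase (10 μg/mL)” for “μM), without enzyme,”, “prodrug, giving % prodrug reduction.” for “prodrug.”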

[6] = tested on: V79; assay: as §3; assay type: functional; conditions: Cricetulus griseus, read-out: Survival
Procedure, shortened: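 Chinese hamster V79 cells (2 × 10^5/mL) in PBS were exposed to the test agent alone, without NADH or NR, for 2 h at 37 °C. Cells were then harvested and assayed for colony-forming ability, reported as % survival. The supernatant was checked by HPLC for remaining prodrug.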

[7] = tested on: V79; assay: (§5) Tested for the effect of enzyme activation on the cytotoxicity at 50 uM when incubated with chinese hamster V79 cells in presence of NADH; assay type: functional, Cricetulus griseus; procedure, shortened: as §2
[8] = tested on: V79; assay: (§6) Tested for the effect of enzyme activation on the cytotoxicity at 50 uM when incubated with chinese hamster V79 cells; assay type: functional; conditions: Cricetulus griseus, read-out: Survival
[9] = tested on: V79; assay: (§7) Tested for the effect of enzyme activation on the cytotoxicity at 50 uM when incubated with chinese hamster V79 cells in presence of NADH and nitroreductase enzyme.; assay type: functional; conditions: Cricetulus griseus, read-out: Survival
Procedure, shortened: as §2, with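 “with” for “plus”, “μM) and E. coli B nitroreductase (10 μg/mL)” for “μM), without enzyme,”, “prodrug, giving % prodrug reduction.” for “prodrug.”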

[10] = tested on: V79; assay: as §6; assay type: functional, Cricetulus griseus
[11] = tested on: V79; assay: as §5; assay type: functional; conditions: Cricetulus griseus, read-out: Survival; procedure, shortened: as §2
[12] = tested on: V79; assay: as §7; assay type: functional, Cricetulus griseus
Procedure, shortened: as §2, with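 “with” for “plus”, “μM) and E. coli B nitroreductase (10 μg/mL)” for “μM), without enzyme,”, “prodrug, giving % prodrug reduction.” for “prodrug.”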

[13] = tested on: Mus musculus; assay: In vivo toxicity in mouse at dose 10 mg/kg when administered intraperitoneally on day 2; assay type: organism-based; parameters: dose 10 mg/kg, route intraperitoneal; conditions: ip
Procedure, shortened: (§8)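 Balb C mice (20-25 g), groups of 3, single ip injection in arachis oil; doses 1, 5, 10 or 100 mg/kg. Untreated and arachis-oil-only groups served as controls. Mice were fed rodent diet and water ad libitum. Body weight was recorded as % of day 0 on days 2, 3, 7 and 9, and deaths were noted.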

[14] = tested on: Mus musculus; assay: In vivo toxicity in mouse at dose 100 mg/kg when administered intraperitoneally on day 2; assay type: organism-based; parameters: dose 100 mg/kg, route intraperitoneal; conditions: ip; procedure, shortened: as §8
[15] = tested on: Mus musculus; assay: In vivo toxicity in mouse at dose 10 mg/kg when administered intraperitoneally on day 3; assay type: organism-based; parameters: dose 10 mg/kg, route intraperitoneal; conditions: ip; procedure, shortened: as §8
[16] = tested on: Mus musculus; assay: In vivo toxicity in mouse at dose 100 mg/kg when administered intraperitoneally on day 7; assay type: organism-based; parameters: dose 100 mg/kg, route intraperitoneal; conditions: ip; procedure, shortened: as §8
[17] = tested on: Mus musculus; assay: In vivo toxicity in mouse at dose 100 mg/kg when administered intraperitoneally on day 9; assay type: organism-based; parameters: dose 100 mg/kg, route intraperitoneal; conditions: ip; procedure, shortened: as §8
[18] = tested on: Mus musculus; assay: In vivo toxicity in mouse at dose 10 mg/kg when administered intraperitoneally on day 7; assay type: organism-based; parameters: dose 10 mg/kg, route intraperitoneal; conditions: ip; procedure, shortened: as §8
[19] = tested on: Mus musculus; assay: In vivo toxicity in mouse at dose 10 mg/kg when administered intraperitoneally on day 9; assay type: organism-based; parameters: dose 10 mg/kg, route intraperitoneal; conditions: ip; procedure, shortened: as §8
[20] = tested on: Mus musculus; assay: In vivo toxicity in mouse at dose 1 mg/kg when administered intraperitoneally on day 2; assay type: organism-based; parameters: dose 1 mg/kg, route intraperitoneal; conditions: ip; procedure, shortened: as §8
[21] = tested on: Mus musculus; assay: In vivo toxicity in mouse at dose 1 mg/kg when administered intraperitoneally on day 9; assay type: organism-based; parameters: dose 1 mg/kg, route intraperitoneal; conditions: ip; procedure, shortened: as §8
[22] = tested on: Mus musculus; assay: In vivo toxicity in mouse at dose 1 mg/kg when administered intraperitoneally on day 7; assay type: organism-based; parameters: dose 1 mg/kg, route intraperitoneal; conditions: ip; procedure, shortened: as §8
[23] = tested on: Mus musculus; assay: In vivo toxicity in mouse at dose 1 mg/kg when administered intraperitoneally on day 3; assay type: organism-based; parameters: dose 1 mg/kg, route intraperitoneal; conditions: ip; procedure, shortened: as §8
[24] = tested on: Mus musculus; assay: In vivo toxicity in mouse at dose 100 mg/kg when administered intraperitoneally on day 3; assay type: organism-based; parameters: dose 100 mg/kg, route intraperitoneal; conditions: ip; procedure, shortened: as §8
[25] = tested on: V79; assay: (§9) Tested for the effect of enzyme activation on the cytotoxicity at 1 uM when incubated with chinese hamster V79 cells; assay type: functional; conditions: Cricetulus griseus, read-out: Survival
[26] = tested on: V79; assay: (§10) Tested for the effect of enzyme activation on the cytotoxicity at 1 uM when incubated with chinese hamster V79 cells in presence of NADH and nitroreductase enzyme.; assay type: functional; conditions: Cricetulus griseus, read-out: Survival
Procedure, shortened: as §2, with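 “with” for “plus”, “μM) and E. coli B nitroreductase (10 μg/mL)” for “μM), without enzyme,”, “prodrug, giving % prodrug reduction.” for “prodrug.”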

[27] = tested on: V79; assay: as §9; assay type: functional, Cricetulus griseus
[28] = tested on: V79; assay: (§11) Tested for the effect of enzyme activation on the cytotoxicity at 1 uM when incubated with chinese hamster V79 cells in presence of NADH; assay type: functional; conditions: Cricetulus griseus, read-out: Survival; procedure, shortened: as §2
[29] = tested on: V79; assay: as §10; assay type: functional, Cricetulus griseus
Procedure, shortened: as §2, with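 “with” for “plus”, “μM) and E. coli B nitroreductase (10 μg/mL)” for “μM), without enzyme,”, “prodrug, giving % prodrug reduction.” for “prodrug.”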

[30] = tested on: V79; assay: as §11; assay type: functional, Cricetulus griseus; procedure, shortened: as §2
[31] = tested on: V79; assay: as §11; assay type: functional, Cricetulus griseus; remark: listed apart in the source
[32] = tested on: Mus musculus; assay: Tested in vivo toxicity in mouse at dose 1 mg/kg when administered intraperitoneally on day 2; assay type: organism-based; parameters: dose 1 mg/kg, route intraperitoneal; conditions: ip
Procedure, shortened: (§12)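 Balb C mice (20-25 g), groups of 3, fed rodent diet and water ad libitum. Single ip injection in arachis oil at 1, 5, 10 or 100 mg/kg. Untreated and arachis-oil-only groups served as controls. Body weight recorded as % of day 0 on days 2, 3, 7 and 9.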

[33] = tested on: Mus musculus; assay: Tested in vivo toxicity in mouse at dose 1 mg/kg when administered intraperitoneally on day 7; assay type: organism-based; parameters: dose 1 mg/kg, route intraperitoneal; conditions: ip; procedure, shortened: as §12
[34] = tested on: Mus musculus; assay: Tested in vivo toxicity in mouse at dose 1 mg/kg when administered intraperitoneally on day 3; assay type: organism-based; parameters: dose 1 mg/kg, route intraperitoneal; conditions: ip; procedure, shortened: as §12
[35] = tested on: Mus musculus; assay: Tested in vivo toxicity in mouse at dose 1 mg/kg when administered intraperitoneally on day 9; assay type: organism-based; parameters: dose 1 mg/kg, route intraperitoneal; conditions: ip; procedure, shortened: as §12

**Q.** `O=C(OCc1ccc([N+](=O)[O-])cc1)Oc1ccc(N(CCCl)CCCl)cc1` was tested. Which Prodrug reduction [1] did it give?
**A.** 0%

**Q.** And the viability at 10 µM [2]?
**A.** 45.8%

**Q.** And the Prodrug reduction [3]?
**A.** 0%

**Q.** And the viability at 10 µM [4]?
**A.** 43.3%

**Q.** And the Prodrug reduction [5]?
**A.** 86%

**Q.** What about the viability at 10 µM [6] of the same compound?
**A.** 56.4%

**Q.** With `O=C(Nc1ccc(N(CCCl)CCCl)cc1)OCc1ccc([N+](=O)[O-])cc1` as the compound, how does the Prodrug reduction [7] read?
**A.** 0%

**Q.** What about the viability at 50 µM [8] of the same compound?
**A.** 27.1%

**Q.** What about the viability at 50 µM [9] of the same compound?
**A.** < 0.001%

**Q.** And the Prodrug reduction [10]?
**A.** 0%

**Q.** What about the viability at 50 µM [11] of the same compound?
**A.** 34.1%

**Q.** And the Prodrug reduction [12]?
**A.** 30%

**Q.** What does the source list for `Cc1c2oc3c(C)ccc(C(=O)N[C@@H]4C(=O)N[C@H](C(C)C)C(=O)N5CCC[C@H]5C(=O)N(C)CC(=O)N(C)[C@@H](C(C)C)C(=O)O[C@@H]4C)c3nc-2c(C(=O)N[C@@H]2C(=O)N[C@H](C(C)C)C(=O)N3CCC[C@H]3C(=O)N(C)CC(=O)N(C)[C@@H](C(C)C)C(=O)O[C@@H]2C)c(NC(=O)OCc2ccc([N+](=O)[O-])cc2)c1=O` [listing 1 of 2 here]?
**A.** Weight [13]: 109%; Weight [14]: 96.4%; Weight [15]: 105%; Weight [16]: 95%; Weight [17]: 96%; Weight [18]: 108%; Weight [19]: 110%; Weight [20]: 102%; Weight [21]: 103%; Weight [22]: 101%; Weight [23]: 101%; Weight [24]: 95.6%

**Q.** `Cc1c2oc3c(C)ccc(C(=O)N[C@@H]4C(=O)N[C@H](C(C)C)C(=O)N5CCC[C@H]5C(=O)N(C)CC(=O)N(C)[C@@H](C(C)C)C(=O)O[C@@H]4C)c3nc-2c(C(=O)N[C@@H]2C(=O)N[C@H](C(C)C)C(=O)N3CCC[C@H]3C(=O)N(C)CC(=O)N(C)[C@@H](C(C)C)C(=O)O[C@@H]2C)c(NC(=O)OCc2ccc([N+](=O)[O-])cc2)c1=O` [listing 2 of 2 here] was tested. Which viability at 1 µM [25] did it give?
**A.** 98.3%

**Q.** What about the Prodrug reduction [1] of the same compound?
**A.** 0%

**Q.** What about the viability at 10 µM [2] of the same compound?
**A.** 44.6%

**Q.** And the viability at 1 µM [26]?
**A.** 27.4%

**Q.** What about the Prodrug reduction [27] of the same compound?
**A.** 0%

**Q.** What about the Prodrug reduction [3] of the same compound?
**A.** 0%

**Q.** And the viability at 10 µM [4]?
**A.** < 0.001%

**Q.** And the Prodrug reduction [5]?
**A.** 93%

**Q.** And the viability at 1 µM [28]?
**A.** 102%

**Q.** What about the Prodrug reduction [29] of the same compound?
**A.** 90.5%

**Q.** What about the viability at 10 µM [6] of the same compound?
**A.** 39.3%

**Q.** And the Prodrug reduction [30]?
**A.** 0%

**Q.** What does the source list for `COC12C(COC(N)=O)C3=C(C(O)=C(C)C(=N)C3=O)N1CC1C2N1C(=O)OCc1ccc([N+](=O)[O-])cc1` (stereo unspecified)?
**A.** viability at 1 µM [25]: 76.7%; viability at 1 µM [26]: 25.4%; Prodrug reduction [27]: 0%; Prodrug reduction [31]: 0%; viability at 1 µM [28]: 70.8%; Prodrug reduction [29]: 91%

**Q.** What does the source list for `Cc1c2oc3c(C)ccc(C(=O)N[C@@H]4C(=O)N[C@H](C(C)C)C(=O)N5CCC[C@H]5C(=O)N(C)CC(=O)N(C)[C@@H](C(C)C)C(=O)O[C@@H]4C)c3nc-2c(C(=O)N[C@@H]2C(=O)N[C@H](C(C)C)C(=O)N3CCC[C@H]3C(=O)N(C)CC(=O)N(C)[C@@H](C(C)C)C(=O)O[C@@H]2C)c(N)c1=O` (stereo in doubt) [DACTINOMYCIN]?
**A.** Weight [32]: 98.6%; Weight [33]: 101.6%; Weight [34]: 95%; Weight [35]: 103%
